Only some compounds are listed: those with a hit (about 9.2% of all), similar ones and a draw of the others.
ERa SRC1 inh: ER-alpha (human) coactivator binding inhibition. P03372. TR-FRET ER-alpha LBD / SRC-1 peptide, estradiol-bound. inhibition, % at 25.6 µM. 86,000 compounds, 1.7% hits; in the data active means inhibition above about 50%;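 further: 0% = receptor plus peptide control and 100% = peptide only without receptor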
H69AR inhibit: blocks growth of human H69AR lung tumor cells | H69AR lung tumor viability, ATP luminescence, 72 h; hits give low values | viability, % at 10 µM | AID 598 | 85,000 compounds, 6% hits;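 active means viability at or below 40%; inactive means viability above 40%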;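 further: multidrug resistant small cell line overexpressing MRP-1 efflux transporter; 100% = mean luminescence of untreated control wells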
ERa coact pot: ER-alpha (human) coactivator binding potentiation; TR-FRET ERalpha-LBD/SRC-Cy5 coactivator binding, 2 h; 100 = basal binding, no effect; coactivator binding (% of control), % at 25.6 µM; 86,000 compounds, 1.3% hits; in the data active means activity above about 200%;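 further: binding measured in presence of low estradiol as agonist stimulus; 0% = peptide alone without receptor and 100% = receptor with peptide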
HUVEC inhibit: inhibitors of human endothelial cell proliferation. viability, % at 10 µM (by protocol). AID 648. HUVEC proliferation, CellTiter-Glo luminescence, 72 h; hits give low values. 86,000 compounds, 1.1% hits;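 active means viability at or below 30%; inactive means viability above 30%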;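 further: 100% = median luminescence of DMSO-only cell control wells on each plate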
ERb coact inh: ER-beta (human) coactivator binding inhibition; Q92731; TR-FRET ER-beta LBD / SRC1-Cy5 peptide binding; receptor agonist-loaded with 1 µM estradiol; inhibition, % at 25.6 µM; 86,000 compounds, 1.3% hits; AID 633;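 active means compounds whose percent inhibition of the receptor-coactivator binding signal exceeds about 50% in the single-dose screen, limit read from the data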;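 further: 0% = receptor plus peptide wells without compound and 100% = peptide-only wells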
Target sequence (Q92731 whole entry, looked up, the tested form may be a part): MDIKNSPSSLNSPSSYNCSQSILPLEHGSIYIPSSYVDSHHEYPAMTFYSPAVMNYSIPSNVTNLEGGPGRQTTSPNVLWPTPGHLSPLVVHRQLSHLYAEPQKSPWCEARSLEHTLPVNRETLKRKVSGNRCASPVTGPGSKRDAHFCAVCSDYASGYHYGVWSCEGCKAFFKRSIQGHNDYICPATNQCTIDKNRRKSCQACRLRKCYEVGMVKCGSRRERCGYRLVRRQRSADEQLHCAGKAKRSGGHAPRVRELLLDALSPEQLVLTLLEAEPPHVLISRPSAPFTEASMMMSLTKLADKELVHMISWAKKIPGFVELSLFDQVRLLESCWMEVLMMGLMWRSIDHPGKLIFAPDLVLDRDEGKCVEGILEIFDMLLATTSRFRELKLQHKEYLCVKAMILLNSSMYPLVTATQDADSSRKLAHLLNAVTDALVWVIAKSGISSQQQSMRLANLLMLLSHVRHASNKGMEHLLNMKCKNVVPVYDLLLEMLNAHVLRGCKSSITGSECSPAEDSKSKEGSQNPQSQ
Lung fibro prol: blocks proliferation of human lung fibroblasts | viability, % at 10 µM | AID 719 | 85,000 compounds, 1.1% hits | LL 47 human lung fibroblast viability, ATP luminescence; hits give low values;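 active means viability at or below 50% in the single dose screen; inactive means viability above 50%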;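 further: compound exposure lasted 72 h before the ATP readout; 100% = median luminescence of untreated cell-only wells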
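Test system: LL 47 human lung fibroblasts; Quantity: 1,150 cells/well; Buffer or medium: IMEM plus 15% FBS; Dosing: tenfold compound dosing solution, DMSO at 0.1%; Timing: overnight cell rest, 72 h compound treatment at 37 °C; Detection: ATP-based CellTiter-Glo luminescent readout; Read-out basis: viability percentage against median untreated-cell control; Controls: cell-only wells, no compound.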
Active calls of the source: *; nt = not tested or not shown; [ ] = another dose, or the depositor's remark.

SMILES	ERa SRC1 inh	H69AR inhibit	ERa coact pot	HUVEC inhibit	ERb coact inh	Lung fibro prol
COC(=O)Nc1sc2c(c1C(=O)NCc1ccco1)CCCC2	-7	78	86	83	5	93
CN(C)c1nc(NS(=O)(=O)c2ccc(Cl)cc2)nc(N(C)C)n1	-8	97	98	105	-2	95
COc1cc(/C=C/c2ccc3cccc(OC)c3n2)c(OC(C)=O)c([N+](=O)[O-])c1	15	6.1*	90	15*	10	94
COc1ccccc1Nc1nc(N)nc(-c2cc3ccccc3o2)n1	0	10*	146	94	-6	104
COc1ccc(C(=O)NCC(c2cccnc2)N2CCN(c3ccccc3)CC2)cc1OC (configuration not stated)	-3	92	117	108	-8	95
O=C(Nc1nc2cc3c(cc2s1)OCO3)C1=COCCO1	6	26*	93	50	7	80
CCn1c(CCCNC(=O)c2ccc(F)cc2)nc2ccccc21	-5	89	270*	103	7	93
COc1ccccc1NC(=O)N(Cc1ccco1)Cc1cc2c(C)ccc(C)c2[nH]c1=O	7	79	108	81	2	94
CC(=NCc1ccco1)c1c(C)[nH]n(-c2nc3ccccc3s2)c1=O	21	83	113	98	25	107
Cn1c(=O)c2c(nc(SCCCC#N)n2Cc2c(F)cccc2Cl)n(C)c1=O	16	51	68	90	-10	95
O=c1c2ccccc2nc(CSc2nnnn2-c2ccccc2)n1-c1ccccc1Cl	78*[fluorescence artefact?]	95	98	34	59*[fluorescence artefact?]	70
CC1CCCC(C)N1C(=O)Nc1cccc(Cl)c1 (configuration not stated)	22	108	84	98	53*	101
O=C1C=C(c2ccccc2)C(=O)N1Nc1ccccc1	-1	1.3*	95	73	-10	67
O=C(NCC1COc2ccccc2O1)C1CCCN(S(=O)(=O)c2cnc[nH]2)C1 (configuration not stated)	9	99	98	95	30	96
CCn1c(Cc2ccccc2)nnc1SCC(=O)Nc1ccc(S(N)(=O)=O)cc1	-14	76	106	91	-16	92
CN(C)c1ccc(-c2nn3c(-c4ccccc4Cl)nnc3s2)cc1	72*[fluorescence artefact?]	30*	94	35	44	54
C=CCN1C(=O)C(CC(=O)Nc2ccccc2)SC1=Nc1c(C)n(C)n(-c2ccccc2)c1=O (configuration not stated)	0	95	130	99	-6	100
c1ccc(-n2ncc3c2ncn2nc(-c4ccco4)nc32)cc1	45	52	315*[fluorescence artefact?]	90	49	91
Cc1[nH]c2ccc(-c3nnc(SCC(=O)c4ccc(F)cc4)o3)cc2c1C	65*[fluorescence artefact?]	26*	126	69	55*[fluorescence artefact?]	87
Cc1ccccc1C(=O)N1CCN(c2ccccn2)CC1	-4	96	108	108	-5	108
CCC(C)NC(=O)CSc1nc2ccsc2c(=O)n1-c1ccc(OC)cc1 (configuration not stated)	-1	70	98	92	8	104
COc1ccccc1C(=O)Nc1nc(-c2ccc(S(=O)(=O)N3CCOCC3)cc2)cs1	1	45	399*[fluorescence artefact?]	49	3	23*
O=C(NCc1ccco1)c1ccc(Cn2c(=O)c3ccccc3n(Cc3ccc(Cl)cc3)c2=O)cc1	9	23*	139	70	16	69
CCc1nnc(NC(=O)C2Cc3ccccc3CN2S(=O)(=O)c2cccs2)s1 (configuration not stated)	55*	71	80	96	27	88
CCOC(=O)c1ccc(N2C(=O)c3n[nH]c(C)c3C2c2ccc(OC)c(OC)c2)cc1 (configuration not stated)	1	85	112	87	2	99
O=C(Nc1ccc(Cl)cc1)Nc1ccc2c(c1)N1CCN=C1S2	46	35*	67	62	30	102
CCOC(=O)c1c(C)c(C(=O)Nc2ccc(N(C)C)cc2)c(C)n1CC	-14	19*	99	54	21	57
COc1ccc(-c2nc3cc(NC(=O)c4ccc5c(c4)OCO5)ccc3o2)cc1	40	98	412*[fluorescence artefact?]	92	44	100

Screens: PubChem BioAssay, several laboratories
